Data reported in the RNAGym collection of RNA variant scans (doi:10.1126/science.aae0568).
Variants at the floor of the assay were thinned out.

B1: tRNA (parent)
chain: GUUCCGUUGGCGUAAUGGUAACGCGUCUCCCUCCUAAGGAGAAGACUGCGGGUUCGAGUCCCGUACGGAACG

Variants of: B1
Assay: yeast fitness relative to wild type (ratio to wild type); higher = fitter; tRNA-Arg(CCU), competitive growth, 37 C, YPD
How it was run: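 Changes in genotype frequencies gave Darwinian fitness relative to wild type. Frequencies were read by 100-nucleotide paired-end sequencing of gene amplicons before and after pooled Saccharomyces cerevisiae strains, carrying tRNA-Arg(CCU) gene variants at the native locus, were competed in YPD at 37°C for 24 hours in six replicates. A genotype was kept only with ≥ 100 starting reads, and estimates < 0.5 were set to 0.5.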
Work on G10A C29A C55G A65G yielded a yeast fitness of 0.649. Variant G10A U19A A40C A42C G68C has a yeast fitness of 0.582. G10A G17C C30G C33G gave a yeast fitness of 0.578. In the case of G10A U13A C29U C49G, the yeast fitness is reported as ≤ 0.5. In the case of G10A C27G C55A C61A, the yeast fitness is reported as ≤ 0.5. In the case of G10A G38C G50A A69G, the yeast fitness is reported as ≤ 0.5. Variant G10A U13A has a yeast fitness of 0.684. With G10A C31A C55U G63A the yeast fitness was ≤ 0.5. G10A C31A showed a yeast fitness of 0.637. With G10A C31U the yeast fitness was 0.662. For G10A C29G G56C U59A, the yeast fitness was ≤ 0.5. For G10A U13A C24U A45C A65G C66G, the yeast fitness was ≤ 0.5. In the case of G10A C30G C60G G63A A65U C66U, the yeast fitness is reported as ≤ 0.5. With G10A C30A G41C C60G A70U the yeast fitness was 0.645. In the case of G10A G17C C30G C33G G68C, the yeast fitness is reported as ≤ 0.5. Variant G10A G17A C30G U35A G50A has a yeast fitness of 0.626. With G10A G38C G67U the yeast fitness was ≤ 0.5. G10A G58C A70U showed a yeast fitness of 0.701. With G10A U26C G56A the yeast fitness was 0.542. With G10A C30U C46A C66U the yeast fitness was ≤ 0.5. In the case of G10A G50A U59A C61A C66G, the yeast fitness is reported as 0.606. With G10A C33U G56C C66A the yeast fitness was ≤ 0.5. Work on G10A U16A A65U yielded a yeast fitness of 0.575. With G10A G17C C30G C33G C61A A69U the yeast fitness was 0.581. With G10A U28A U59A the yeast fitness was ≤ 0.5. For G10A G17A U19A C29U C66U, the yeast fitness was ≤ 0.5. For G10A C33U G50A, the yeast fitness was ≤ 0.5. For G10A G12A U16A G18A A45U, the yeast fitness was ≤ 0.5. For G10A C60G G67A, the yeast fitness was ≤ 0.5. In the case of G10A U19C G48A C49G, the yeast fitness is reported as 0.56. In the case of G10A C29U G44C C60U, the yeast fitness is reported as ≤ 0.5. With G10A C27A U35C the yeast fitness was ≤ 0.5. For G10A C30U U47A G67C, the yeast fitness was ≤ 0.5. With G10A C30U G50A the yeast fitness was 0.529. In the case of G10A U26A A43G A70U, the yeast fitness is reported as ≤ 0.5. Work on G10A C55G yielded a yeast fitness of 0.605. G10A C55U showed a yeast fitness of 0.559. For G10A C31U G38C G41A G63A G68C A69G, the yeast fitness was ≤ 0.5. G10A U59C showed a yeast fitness of 0.721. In the case of G10A C27A C34U A57G, the yeast fitness is reported as ≤ 0.5. With G10A G17A C29A C34G A43C C60G the yeast fitness was ≤ 0.5. For G10A G38A A45G A70G, the yeast fitness was ≤ 0.5. Work on G10C A14C C62U yielded a yeast fitness of 0.537. With G10A U28A A42U the yeast fitness was ≤ 0.5. With G10A G17C A69U the yeast fitness was ≤ 0.5. With G10A G25A C62U the yeast fitness was ≤ 0.5. Work on G10A C30U C46A yielded a yeast fitness of 0.695. With G10A C29U C31U G48C U54A the yeast fitness was ≤ 0.5. For G10A G48A C55A, the yeast fitness was ≤ 0.5. Work on G10A G56A A69U yielded a yeast fitness of 0.601. In the case of G10A C24U C27G, the yeast fitness is reported as ≤ 0.5. G10A U13C C31G A57C gave a yeast fitness of 0.587. With G10A C30A A70G the yeast fitness was ≤ 0.5. For G10A G23C C29U A36C C49G A70C, the yeast fitness was 0.553. For G10A C31A A37C, the yeast fitness was ≤ 0.5. In the case of G10A C30U A43U C55A, the yeast fitness is reported as ≤ 0.5. In the case of G10A C34G A40C C46G, the yeast fitness is reported as ≤ 0.5. In the case of G10A C29G, the yeast fitness is reported as 0.522. For G10A C24G U47C C62U, the yeast fitness was ≤ 0.5. G10A C46A gave a yeast fitness of 0.677. With G10A G25U A36U A43G C60U the yeast fitness was ≤ 0.5. For G10C A14C G58A, the yeast fitness was ≤ 0.5. In the case of G10A G17A C30G G67U, the yeast fitness is reported as ≤ 0.5. G10A C31U G38C showed a yeast fitness of 0.512. With G10A C29U C49U G56A the yeast fitness was 0.633. In the case of G10A U19A C46A, the yeast fitness is reported as 0.542. For G10A C29A C34G A43C C60G C66U, the yeast fitness was ≤ 0.5. G10A G68A A70G gave a yeast fitness of 0.596. For G10A C31A G41A A45U G58C, the yeast fitness was ≤ 0.5. With G10A G12A G52A C66U the yeast fitness was ≤ 0.5. With G10A C31U A42G the yeast fitness was ≤ 0.5. With G10C A14C C61U the yeast fitness was ≤ 0.5. G10A U13G C27U C46G A69C gave a yeast fitness of 0.506. Variant G10A C27U U28C C30A G48A G50A has a yeast fitness of 0.985. For G10A U54C G68A A70G, the yeast fitness was ≤ 0.5. In the case of G10A G17A U19A C29U C34G, the yeast fitness is reported as ≤ 0.5. In the case of G10A U64A, the yeast fitness is reported as 0.73. With G10A U26G the yeast fitness was 0.681. G10A U26C gave a yeast fitness of 0.736. For G10A U26A, the yeast fitness was 0.731. G10A G12C C31U showed a yeast fitness of 0.62. With G10A C33U A65C the yeast fitness was ≤ 0.5. Variant G10A G44A C66U has a yeast fitness of 0.534. G10A C62U C66U gave a yeast fitness of 0.617. Work on G10A U32C yielded a yeast fitness of 0.786. Variant G10A U32A has a yeast fitness of 0.601. In the case of G10A U26C C29G C31U, the yeast fitness is reported as ≤ 0.5. For G10A C27G G48C C62A, the yeast fitness was ≤ 0.5. G10A G41A A42C G50C A70G gave a yeast fitness of 0.533. Variant G10A G41A C49U U53A C66G has a yeast fitness of 0.537. For G10A U35G A37U, the yeast fitness was 0.551. Variant G10A G23C C29U A36C has a yeast fitness of 0.532. For G10A C31U A40C G48A, the yeast fitness was ≤ 0.5. With G10A C24U G41A C49U U53A C66G the yeast fitness was ≤ 0.5. In the case of G10A C29G C33U, the yeast fitness is reported as ≤ 0.5. With G10A C60G A69G the yeast fitness was 0.616. For G10A C30A A43C A57U, the yeast fitness was ≤ 0.5. With G10A U32A C49U the yeast fitness was 0.577. For G10A U16C U35C A40U, the yeast fitness was ≤ 0.5. In the case of G10A U54G, the yeast fitness is reported as ≤ 0.5. With G10C A14G the yeast fitness was 0.569. In the case of G10A C31U G38C G63A G68C A69G, the yeast fitness is reported as 0.578. With G10C A14C C27A C29G A57C A65U the yeast fitness was ≤ 0.5. In the case of G10A C31U A65U, the yeast fitness is reported as 0.566. In the case of G10A G12A G17U U28C U54C, the yeast fitness is reported as ≤ 0.5. In the case of G10A G25C, the yeast fitness is reported as 0.656. For G10A G12A C34U A45U C49G, the yeast fitness was ≤ 0.5. Variant G10A U53C has a yeast fitness of 0.608. With G10C A14C C60A the yeast fitness was ≤ 0.5. In the case of G10A G17C C30G C33G A45U G52A A70U, the yeast fitness is reported as ≤ 0.5. In the case of G10A C31U G44C A69U, the yeast fitness is reported as ≤ 0.5. In the case of G10A U13A C30U C55G G58C, the yeast fitness is reported as ≤ 0.5. With G10A C27A A36U A37U G48C the yeast fitness was ≤ 0.5. For G10A G38U G67U, the yeast fitness was ≤ 0.5. With G10A G38U G67C the yeast fitness was ≤ 0.5. With G10A C46G A65C the yeast fitness was 0.597. In the case of G10A G17C C31U G44A C46A, the yeast fitness is reported as ≤ 0.5. In the case of G10A C29G U53A G56C C62G A69C, the yeast fitness is reported as ≤ 0.5. With G10A C61A A69C A70C the yeast fitness was ≤ 0.5. With G10A G39C A70G the yeast fitness was 0.589. In the case of G10A U16A U28C A42C C66U, the yeast fitness is reported as ≤ 0.5. For G10A U13A G67C, the yeast fitness was ≤ 0.5. For G10A C34G, the yeast fitness was ≤ 0.5. In the case of G10A G17A A36G G38C A45U C46U G67U, the yeast fitness is reported as ≤ 0.5. In the case of G10A G58C A65U, the yeast fitness is reported as ≤ 0.5. In the case of G10A C30U G63A, the yeast fitness is reported as 0.538. With G10A G23C A45G A65U the yeast fitness was ≤ 0.5. With G10A G41A C49U U53A the yeast fitness was ≤ 0.5. With G10A G44A U54C G67C the yeast fitness was ≤ 0.5. In the case of G10A C66A G67C, the yeast fitness is reported as ≤ 0.5. G10A C62U G67C gave a yeast fitness of 0.636. For G10A G17A C61A C62U A65U A69C, the yeast fitness was ≤ 0.5. G10A U35G A43G C46U gave a yeast fitness of 0.587. With G10A C33U G44C A45G the yeast fitness was ≤ 0.5. G10A U26A C66U gave a yeast fitness of 0.537. G10A C27A showed a yeast fitness of 0.801. With G10A U47G A65C the yeast fitness was ≤ 0.5. For G10A U16A G48A A65U, the yeast fitness was ≤ 0.5. For G10A U32C A57G, the yeast fitness was ≤ 0.5. With G10A C33A U35C C60A the yeast fitness was ≤ 0.5. For G10A G51A C66U, the yeast fitness was ≤ 0.5. For G10A G50A U59A C61A, the yeast fitness was ≤ 0.5. Work on G10A C24G C62U yielded a yeast fitness of 0.54. G10A G52C gave a yeast fitness of 0.528. In the case of G10A G52A, the yeast fitness is reported as 0.53. With G10A C27G G63C the yeast fitness was ≤ 0.5. In the case of G10A U13A A14C A40C C62G, the yeast fitness is reported as ≤ 0.5. With G10A C27G U35A A45U G67A the yeast fitness was ≤ 0.5. With G10A C30U G50A A70U the yeast fitness was ≤ 0.5. G10C A14C A21U C31U showed a yeast fitness of 0.773. G10A U19A gave a yeast fitness of 0.729. In the case of G10A U35A G63C, the yeast fitness is reported as ≤ 0.5. G10A C24U A36C A69C gave a yeast fitness of 0.534. In the case of G10C, the yeast fitness is reported as 0.661. Work on G10A G39A A65C C66G yielded a yeast fitness of 0.556. With G10A C34G G44C U47C G52A U53C C61U the yeast fitness was ≤ 0.5. In the case of G10A C30G A36C G58A, the yeast fitness is reported as ≤ 0.5. With G10A C30U C60G the yeast fitness was ≤ 0.5. With G10A C55A G68C the yeast fitness was ≤ 0.5. In the case of G10A G50A G51A, the yeast fitness is reported as ≤ 0.5. For G10C A14C C61A G67A A69C, the yeast fitness was ≤ 0.5. For G10A U26C A36G G56A, the yeast fitness was ≤ 0.5. Work on G10C A14C G23U C31A C33G yielded a yeast fitness of 0.512. In the case of G10A C31U G38C G67A, the yeast fitness is reported as ≤ 0.5. G10A C33U C49U gave a yeast fitness of 0.663. In the case of G10A G58A, the yeast fitness is reported as 0.767. In the case of G10A G17A U28C C31G G67C, the yeast fitness is reported as ≤ 0.5.
